Results published in ChEMBL document CHEMBL5715950, “Characterization of molecular and cellular functions of the cyclin-dependent kinase CDK9 using a novel specific inhibitor” (Br J Pharmacol, 2014).
The source made the active and inactive calls. No cut-off for these calls is given here.

Columns and labels:
[1] = Inhibition of CDK2/Cyclin A (unknown origin) using ULight MBP peptide as substrate in presence of ATP incubated for 1 hr by FRET based LANCE Ultra KinaSelect screen assay; design: species or system Homo sapiens
In short: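 Time-resolved FRET kinase assay with purified CDK-cyclin pairs. ULight MBP peptide substrate was 50 nM final. Buffer was 50 mM HEPES-KOH pH 7.5, 10 mM MgCl2, 1 mM EGTA and 2 mM DTT, with ATP at each kinase's KM (CDK2-cyclin A 3 μM). Reactions ran 1 h at room temperature, then 2 nM Eu-labelled anti-phospho antibody was added for detection. IC50 given as mean ± SD.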

CDK7/Cyclin H/MNAT1 [2] = biological target: T1, CDK7/Cyclin H/MNAT1 (Homo sapiens, UniProt P50613); test: Inhibition of CDK7/Cyclin H/MAT1 (unknown origin) using ULight MBP peptide as substrate in presence of ATP incubated for 1 hr by FRET based LANCE Ultra KinaSelect screen assay; assay type: protein-complex assay
T1 sequence (P51946 whole entry): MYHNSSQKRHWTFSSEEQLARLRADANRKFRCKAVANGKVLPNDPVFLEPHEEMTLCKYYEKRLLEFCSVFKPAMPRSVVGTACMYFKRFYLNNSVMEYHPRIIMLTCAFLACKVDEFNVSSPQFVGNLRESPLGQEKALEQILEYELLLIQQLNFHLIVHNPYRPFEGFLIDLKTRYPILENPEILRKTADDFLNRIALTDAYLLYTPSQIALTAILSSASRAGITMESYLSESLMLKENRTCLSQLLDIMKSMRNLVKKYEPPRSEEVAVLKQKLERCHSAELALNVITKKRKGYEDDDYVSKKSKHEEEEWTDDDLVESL
T1 sequence (P50613 whole entry): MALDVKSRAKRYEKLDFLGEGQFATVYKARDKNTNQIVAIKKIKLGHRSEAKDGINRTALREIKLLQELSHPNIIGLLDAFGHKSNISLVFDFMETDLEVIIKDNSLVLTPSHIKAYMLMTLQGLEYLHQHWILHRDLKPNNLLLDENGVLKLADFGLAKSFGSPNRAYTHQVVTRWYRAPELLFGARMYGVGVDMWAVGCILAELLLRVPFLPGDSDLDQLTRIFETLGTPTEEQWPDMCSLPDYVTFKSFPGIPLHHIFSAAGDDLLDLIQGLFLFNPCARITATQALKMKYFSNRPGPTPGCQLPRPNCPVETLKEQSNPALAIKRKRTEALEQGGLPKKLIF
T1 sequence (P51948 whole entry, further chain): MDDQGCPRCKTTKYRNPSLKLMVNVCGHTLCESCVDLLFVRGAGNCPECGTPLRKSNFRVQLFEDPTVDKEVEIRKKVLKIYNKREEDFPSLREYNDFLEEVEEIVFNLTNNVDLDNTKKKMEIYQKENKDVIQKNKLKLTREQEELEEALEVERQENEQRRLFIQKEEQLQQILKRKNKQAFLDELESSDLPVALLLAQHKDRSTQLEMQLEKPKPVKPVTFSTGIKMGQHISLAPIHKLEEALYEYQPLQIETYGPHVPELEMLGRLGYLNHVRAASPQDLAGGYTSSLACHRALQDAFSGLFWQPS

[3] = Selectivity ratio of IC50 for inhibition of CDK9/Cyclin T1 (unknown origin) to IC50 for inhibition of CDK2/Cyclin A (unknown origin)
[4] = Selectivity ratio of IC50 for inhibition of CDK9/Cyclin T1 (unknown origin) to IC50 for inhibition of CDK1/Cyclin B1 (unknown origin)
[5] = Selectivity ratio of IC50 for inhibition of CDK9/Cyclin T1 (unknown origin) to IC50 for inhibition of CDK4/Cyclin D1 (unknown origin)
[6] = Displacement of kinase tracer 236 from CDK2/Cyclin A (unknown origin) assessed as dissociation constant incubated for 1 hr by LanthScreen Eu kinase binding assay; design: species or system Homo sapiens
CDK7/Cyclin H/MNAT1 [7] = biological target: T1, CDK7/Cyclin H/MNAT1; test: Displacement of kinase tracer 236 from CDK7/Cyclin H/MAT1 (unknown origin) assessed as dissociation constant incubated for 1 hr by LanthScreen Eu kinase binding assay; assay type: protein-complex assay
[8] = biological target: Tyrosine-protein kinase ABL2 (Homo sapiens, UniProt P42684); test: Inhibition of ABL2 (unknown origin) assessed as residual activity at 10 uM incubated for 120 mins in presence of 33P-ATP by radiometric kinase assay relative to control
Sequence of Tyrosine-protein kinase ABL2 (P42684 whole entry, the tested form may be a part): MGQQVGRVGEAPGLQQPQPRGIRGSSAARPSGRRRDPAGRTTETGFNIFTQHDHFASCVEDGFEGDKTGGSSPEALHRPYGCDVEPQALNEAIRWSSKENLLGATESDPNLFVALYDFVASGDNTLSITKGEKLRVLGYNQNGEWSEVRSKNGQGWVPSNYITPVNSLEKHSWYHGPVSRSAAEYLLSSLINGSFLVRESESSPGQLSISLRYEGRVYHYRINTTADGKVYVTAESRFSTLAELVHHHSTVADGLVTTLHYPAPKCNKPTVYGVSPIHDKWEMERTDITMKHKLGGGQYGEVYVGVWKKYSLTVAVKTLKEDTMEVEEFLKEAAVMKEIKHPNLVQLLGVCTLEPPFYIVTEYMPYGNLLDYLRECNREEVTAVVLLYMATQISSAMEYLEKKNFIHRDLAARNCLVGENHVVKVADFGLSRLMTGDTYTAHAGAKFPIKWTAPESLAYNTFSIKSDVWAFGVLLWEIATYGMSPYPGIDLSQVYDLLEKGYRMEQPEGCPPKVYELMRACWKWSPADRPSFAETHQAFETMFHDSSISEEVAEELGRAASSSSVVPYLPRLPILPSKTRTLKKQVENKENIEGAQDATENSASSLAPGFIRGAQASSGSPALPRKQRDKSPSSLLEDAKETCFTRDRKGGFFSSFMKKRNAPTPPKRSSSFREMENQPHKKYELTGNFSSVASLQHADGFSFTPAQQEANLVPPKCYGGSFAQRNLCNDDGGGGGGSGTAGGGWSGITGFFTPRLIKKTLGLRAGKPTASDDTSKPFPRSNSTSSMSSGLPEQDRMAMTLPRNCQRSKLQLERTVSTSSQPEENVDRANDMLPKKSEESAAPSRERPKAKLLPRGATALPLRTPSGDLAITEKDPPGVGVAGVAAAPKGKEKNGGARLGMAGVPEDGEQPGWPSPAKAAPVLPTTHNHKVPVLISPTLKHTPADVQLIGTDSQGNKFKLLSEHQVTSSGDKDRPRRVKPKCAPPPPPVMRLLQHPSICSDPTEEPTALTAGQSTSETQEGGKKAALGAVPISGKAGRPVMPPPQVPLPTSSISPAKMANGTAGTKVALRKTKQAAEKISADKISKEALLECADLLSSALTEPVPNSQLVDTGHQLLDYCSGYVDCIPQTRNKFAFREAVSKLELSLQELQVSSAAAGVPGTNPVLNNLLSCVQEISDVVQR

HEK-293T = test: Inhibition of transcription in human HEK293T cells nuclear extract fused with Gal4-VP16 at 10 uM in presence of ATP and MgCl2 by phosphorimaging analysis; assay type: functional, subcellular; conditions: Nucleus
In short: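 In vitro transcription from the adenovirus core promoter (Gal-ML, 380 bp G-free cassette), soluble or bead-immobilised template, using HEK293T nuclear extract supplemented with recombinant Gal4-VP16. ATP 60 μM (low), 100 μM, or 500 μM (high); magnesium varied in one series. Transcripts quantified by phosphorimaging.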

[9] = biological target: Glycogen synthase kinase-3 alpha (Homo sapiens, UniProt P49840); test: Inhibition of GSK3A (unknown origin) incubated for 120 mins in presence of 33P-ATP by radiometric kinase assay
Sequence of Glycogen synthase kinase-3 alpha (P49840 whole entry): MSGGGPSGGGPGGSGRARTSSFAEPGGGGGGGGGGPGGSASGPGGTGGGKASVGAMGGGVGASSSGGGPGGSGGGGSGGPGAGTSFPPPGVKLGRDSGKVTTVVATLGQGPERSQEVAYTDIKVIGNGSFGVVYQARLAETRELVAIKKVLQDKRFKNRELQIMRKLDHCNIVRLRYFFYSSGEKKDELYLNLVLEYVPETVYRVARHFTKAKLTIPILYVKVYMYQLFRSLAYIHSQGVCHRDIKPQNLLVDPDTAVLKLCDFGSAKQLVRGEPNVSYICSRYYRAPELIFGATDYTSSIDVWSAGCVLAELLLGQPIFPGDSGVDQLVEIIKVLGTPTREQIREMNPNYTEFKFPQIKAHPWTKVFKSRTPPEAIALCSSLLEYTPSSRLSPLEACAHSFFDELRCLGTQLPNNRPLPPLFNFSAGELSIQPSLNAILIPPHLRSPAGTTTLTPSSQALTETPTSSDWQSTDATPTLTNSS

[10] = biological target: Mitogen-activated protein kinase kinase kinase kinase 4 (Homo sapiens, UniProt O95819); test: Inhibition of MAP4K4 (unknown origin) incubated for 120 mins in presence of 33P-ATP by radiometric kinase assay
Sequence of Mitogen-activated protein kinase kinase kinase kinase 4 (O95819 whole entry): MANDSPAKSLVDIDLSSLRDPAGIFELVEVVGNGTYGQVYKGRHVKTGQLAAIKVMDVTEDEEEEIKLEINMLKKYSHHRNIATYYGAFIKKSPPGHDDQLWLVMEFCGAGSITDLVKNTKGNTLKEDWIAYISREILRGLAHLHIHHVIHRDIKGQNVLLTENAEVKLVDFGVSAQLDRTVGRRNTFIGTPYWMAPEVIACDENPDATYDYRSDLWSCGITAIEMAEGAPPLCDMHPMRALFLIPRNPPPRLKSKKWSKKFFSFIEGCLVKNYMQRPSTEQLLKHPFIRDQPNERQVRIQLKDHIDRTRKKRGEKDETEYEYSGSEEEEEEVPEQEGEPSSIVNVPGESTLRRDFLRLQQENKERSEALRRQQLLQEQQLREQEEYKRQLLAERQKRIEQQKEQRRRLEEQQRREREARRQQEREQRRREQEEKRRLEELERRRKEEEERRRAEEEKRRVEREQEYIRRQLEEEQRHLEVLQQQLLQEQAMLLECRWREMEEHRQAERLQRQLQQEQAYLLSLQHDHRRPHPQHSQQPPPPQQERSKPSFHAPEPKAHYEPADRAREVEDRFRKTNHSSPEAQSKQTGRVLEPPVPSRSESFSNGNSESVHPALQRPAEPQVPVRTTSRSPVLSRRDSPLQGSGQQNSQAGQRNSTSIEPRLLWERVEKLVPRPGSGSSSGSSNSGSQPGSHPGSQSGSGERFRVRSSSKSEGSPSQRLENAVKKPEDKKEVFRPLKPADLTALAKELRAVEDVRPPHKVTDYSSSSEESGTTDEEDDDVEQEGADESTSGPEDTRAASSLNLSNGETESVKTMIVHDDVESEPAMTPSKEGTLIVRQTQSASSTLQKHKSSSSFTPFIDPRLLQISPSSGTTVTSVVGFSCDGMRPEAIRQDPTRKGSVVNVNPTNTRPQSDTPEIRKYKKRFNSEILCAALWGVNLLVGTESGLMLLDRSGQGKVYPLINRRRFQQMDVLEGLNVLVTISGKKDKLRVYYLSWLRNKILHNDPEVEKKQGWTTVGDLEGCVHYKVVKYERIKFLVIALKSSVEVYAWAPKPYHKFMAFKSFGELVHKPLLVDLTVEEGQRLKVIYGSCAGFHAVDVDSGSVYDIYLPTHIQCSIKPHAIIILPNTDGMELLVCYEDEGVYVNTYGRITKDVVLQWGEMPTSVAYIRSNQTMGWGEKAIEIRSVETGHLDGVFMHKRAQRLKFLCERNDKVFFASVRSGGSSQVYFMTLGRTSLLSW

[11] = biological target: Cyclin-dependent kinase 9 (Homo sapiens) (UniProt P50750); test: Inhibition of CDK9 in human HeLa cells assessed as downregulation of Serine 5 phosphorylation at 10 uM incubated for 60 mins by Western blotting analysis; assay type: cell-based
Sequence of Cyclin-dependent kinase 9 (Homo sapiens) (P50750 whole entry): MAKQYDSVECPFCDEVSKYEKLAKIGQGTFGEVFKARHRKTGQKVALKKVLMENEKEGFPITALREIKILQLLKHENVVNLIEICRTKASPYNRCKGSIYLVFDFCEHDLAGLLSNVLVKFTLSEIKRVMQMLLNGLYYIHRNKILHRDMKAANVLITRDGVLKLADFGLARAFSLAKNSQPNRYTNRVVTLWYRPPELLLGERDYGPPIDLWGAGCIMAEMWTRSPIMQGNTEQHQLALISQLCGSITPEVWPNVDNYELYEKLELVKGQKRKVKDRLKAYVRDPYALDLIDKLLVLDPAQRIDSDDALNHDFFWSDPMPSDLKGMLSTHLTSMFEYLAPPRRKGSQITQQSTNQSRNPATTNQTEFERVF

[12] = biological target: Cyclin-dependent kinase 9 (Homo sapiens) (UniProt P50750); test: Inhibition of CDK9 in human HeLa cells assessed as downregulation of Serine 7 phosphorylation at 10 uM incubated for 60 mins by Western blotting analysis; assay type: cell-based
[13] = biological target: Cyclin-dependent kinase 9 (Homo sapiens) (UniProt P50750); test: Inhibition of CDK9 in human MCF7 cells assessed as upregulation of p53 phosphorylation at Ser392 at 10 uM incubated for 4 hrs by Western blotting analysis; assay type: cell-based
[14] = biological target: Cyclin-dependent kinase 9 (Homo sapiens) (UniProt P50750); test: Inhibition of CDK9 in human MCF7 cells assessed as upregulation of p53 protein at 10 uM incubated for 4 hrs by Western blotting analysis; assay type: cell-based
HeLa [15] = test: Induction of apoptosis in human HeLa cells at > 2 uM incubated for 24 hrs by Annexin V-FITC/PI staining based flow cytometric analysis; assay type: functional, cell-based
In short: (§1)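 Cells grown at 37°C, 5% CO2 (A549, HeLa, MCF7 in DMEM high glucose; HCT116 in McCoy's 5A; THP1 and primary AML M4 apheresis blasts in RPMI1640), exposed to inhibitor or DMSO for 24 h. Apoptotic fraction by flow cytometry after annexin V-fluorescein/propidium iodide double staining. Means ± SD of three biological replicates; AML blasts from one patient, three technical replicates. Student's t-test versus DMSO/untreated.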

[16] = Induction of apoptosis in human Acute myeloid leukemic cell at 10 uM incubated for 24 hrs by Annexin V-FITC/PI staining based flow cytometric analysis relative to control; assay type: functional, Leukemia cell; in short: as §1
[17] = biological target: Cyclin-dependent kinase 9 (Homo sapiens) (UniProt P50750); test: Inhibition of CDK9 in human A549 cells assessed as downregulation of RPL3 mRNA expression at 1 to 10 uM incubated for 90 mins by RT-qPCR analysis relative to control; assay type: cell-based; conditions: dose 1-10 µM
[18] = biological target: Cyclin-dependent kinase 9 (Homo sapiens) (UniProt P50750); test: Inhibition of CDK9 in human A549 cells assessed as downregulation of p21 mRNA expression at 1 to 10 uM incubated for 90 mins by RT-qPCR analysis relative to control; assay type: cell-based; conditions: dose 1-10 µM
[19] = biological target: Cyclin-dependent kinase 9 (Homo sapiens) (UniProt P50750); test: Inhibition of CDK9 in human A549 cells assessed as downregulation of PLK2 mRNA expression at 1 to 10 uM incubated for 90 mins by RT-qPCR analysis relative to control; assay type: cell-based; conditions: dose 1-10 µM
[20] = biological target: Cyclin-dependent kinase 9 (Homo sapiens) (UniProt P50750); test: Inhibition of CDK9 in human A549 cells assessed as downregulation of CCND1 mRNA expression at 1 to 10 uM incubated for 90 mins by RT-qPCR analysis relative to control; assay type: cell-based; conditions: dose 1-10 µM
[21] = biological target: Cyclin-dependent kinase 9 (Homo sapiens) (UniProt P50750); test: Inhibition of CDK9 in human A549 cells assessed as downregulation of MYC mRNA expression at 1 to 10 uM incubated for 90 mins by RT-qPCR analysis relative to control; assay type: cell-based; conditions: dose 1-10 µM
[22] = biological target: Cyclin-dependent kinase 9 (Homo sapiens) (UniProt P50750); test: Inhibition of CDK9 in human A549 cells assessed as downregulation of RPL3 mRNA expression at 2 to 6 uM incubated for 90 mins by RT-qPCR analysis relative to control; assay type: cell-based; conditions: dose 2-6 µM
[23] = biological target: Cyclin-dependent kinase 9 (Homo sapiens) (UniProt P50750); test: Inhibition of CDK9 in human A549 cells assessed as downregulation of MYC mRNA expression at 2 to 6 uM incubated for 90 mins by RT-qPCR analysis relative to control; assay type: cell-based; conditions: dose 2-6 µM
HeLa [24] = test: Inhibition of RNA synthesis in human HeLa cells stably transfected with luciferase reporter gene at 2 uM incubated for 30 mins followed by doxycycline addition and measured after 60 mins by RT-qPCR analysis relative to control; assay type: functional; conditions: 1.5 h, time 90 min
In short: (§2)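 Stably transfected HeLa cells carrying a tetracycline-inducible luciferase reporter: inhibitor or DMSO for 30 min, then 1 μg/mL doxycycline for 60 min. De novo reporter transcripts measured by RT-qPCR.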

HeLa [25] = test: Inhibition of RNA synthesis in human HeLa cells stably transfected with luciferase reporter gene at 0.04 to 2 uM incubated for 30 mins followed by doxycycline addition and measured after 60 mins by RT-qPCR analysis; assay type: functional, cell-based; conditions: dose 0.04-2 µM, time 90.0 min; in short: as §2
[26] = biological target: Cyclin-dependent kinase 9 (Homo sapiens) (UniProt P50750); test: Inhibition of CDK9 in human THP-1 cells assessed as downregulation of MED1 mRNA expression by RT-qPCR analysis; assay type: cell-based

Compound: COc1ccccc1-c1cc(Nc2cccc(NS(C)(=O)=O)c2)ncn1
- IC50 [1]: 2440 nM
- IC50 (CDK7/Cyclin H/MNAT1 [2]): > 10000 nM
- Ratio IC50 [3]: 55
- Ratio IC50 [4]: 125
- Ratio IC50 [5]: 210
- Kd [6]: 1010 nM
- Kd (CDK7/Cyclin H/MNAT1 [7]): 16000 nM
- Activity [8]: 27%
- inhibition (HEK-293T): inactive
- IC50 [9]: 1460 nM
- IC50 [10]: 820 nM
- inhibition [11]: inactive
- inhibition [12]: inactive
- inhibition [13]: Active
- inhibition [14]: Active
- Activity (HeLa [15]): Active
- Activity [16]: >60%
- inhibition [17]: 50%
- inhibition [18]: 50%
- inhibition [19]: 50%
- inhibition [20]: 50%
- inhibition [21]: 50%
- inhibition [22]: 50%
- inhibition [23]: 50%
- inhibition at 2 µM (HeLa [24]): 50%
- inhibition (HeLa [25]): Active
- inhibition [26]: Active
